From ChEMBL document CHEMBL2016482, “Synthesis and inhibitory effect of piperine derivates on monoamine oxidase” (Bioorg Med Chem Lett, 2012)

Experiments:
[1] = biological target: T1, Amine oxidase [flavin-containing] A (Rattus norvegicus, UniProt P21396); assay: Inhibition of MAO-A in Sprague-Dawley rat brain homogenate using kynuramine as substrate preincubated for 10 mins measured by fluorimetric assay; format: tissue-based
T1 sequence (P21396 whole entry): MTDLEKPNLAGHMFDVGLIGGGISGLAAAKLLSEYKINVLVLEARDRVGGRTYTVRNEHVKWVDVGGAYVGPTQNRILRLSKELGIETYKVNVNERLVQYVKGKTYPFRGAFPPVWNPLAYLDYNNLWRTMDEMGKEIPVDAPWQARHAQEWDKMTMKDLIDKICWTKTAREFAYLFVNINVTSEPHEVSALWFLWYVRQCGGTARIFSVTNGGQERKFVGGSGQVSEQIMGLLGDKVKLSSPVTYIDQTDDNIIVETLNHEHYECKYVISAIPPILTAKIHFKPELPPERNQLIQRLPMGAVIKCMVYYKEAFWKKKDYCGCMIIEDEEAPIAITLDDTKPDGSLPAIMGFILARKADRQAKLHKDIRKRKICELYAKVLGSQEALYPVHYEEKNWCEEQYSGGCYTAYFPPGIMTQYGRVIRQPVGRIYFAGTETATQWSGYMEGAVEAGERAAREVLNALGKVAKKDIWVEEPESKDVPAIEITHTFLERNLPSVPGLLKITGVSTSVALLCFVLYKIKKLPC
Method in brief: (§1)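 Rat brain homogenate was the enzyme source, with protein measured by Bradford against a BSA standard. Fluorometric MAO assay used kynuramine substrate in the presence of isoform-specific inhibitors. Test inhibitor was preincubated with homogenate for 10 min. IC50 came from plots of % residual activity relative to enzyme treated identically without inhibitor.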

[2] = biological target: T2, Amine oxidase [flavin-containing] B (Rattus norvegicus, UniProt P19643); assay: Inhibition of MAO-B in Sprague-Dawley rat brain homogenate using kynuramine as substrate preincubated for 10 mins measured by fluorimetric assay; format: tissue-based; method in brief: as §1
T2 sequence (P19643 whole entry): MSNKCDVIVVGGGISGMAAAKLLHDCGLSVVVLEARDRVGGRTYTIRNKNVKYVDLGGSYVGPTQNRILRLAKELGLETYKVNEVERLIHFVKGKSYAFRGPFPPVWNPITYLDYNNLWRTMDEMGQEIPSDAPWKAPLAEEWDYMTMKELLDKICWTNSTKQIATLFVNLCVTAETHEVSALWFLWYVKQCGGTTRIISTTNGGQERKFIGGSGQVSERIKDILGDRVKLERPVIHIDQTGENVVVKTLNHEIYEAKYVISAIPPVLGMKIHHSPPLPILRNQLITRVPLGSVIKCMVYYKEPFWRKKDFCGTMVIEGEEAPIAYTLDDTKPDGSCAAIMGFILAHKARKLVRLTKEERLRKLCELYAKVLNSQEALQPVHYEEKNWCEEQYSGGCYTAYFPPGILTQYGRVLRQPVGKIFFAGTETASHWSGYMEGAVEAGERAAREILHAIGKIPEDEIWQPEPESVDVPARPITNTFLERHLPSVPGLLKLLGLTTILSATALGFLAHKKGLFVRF

Rattus norvegicus = species: Rattus norvegicus; assay: Selectivity ratio of IC50 for Sprague-Dawley rat MAO-A to IC50 for Sprague-Dawley rat MAO-B
[3] = biological target: T2, Amine oxidase [flavin-containing] B; assay: Competitive inhibition of MAO-B in Sprague-Dawley rat brain homogenate by Lineweaver-Burk plot analysis; format: tissue-based
Method in brief: (§2)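 Kinetic mode of the same homogenate kynuramine fluorometric assay. Reciprocal MAO activity was plotted against reciprocal kynuramine concentration (Lineweaver–Burk), each at three inhibitor levels including zero, run separately for MAO-A and MAO-B.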

[4] = biological target: T1, Amine oxidase [flavin-containing] A; assay: Competitive inhibition of MAO-A in Sprague-Dawley rat brain homogenate by Lineweaver-Burk plot analysis; format: tissue-based; method in brief: as §2

| IC50 [1] [nM] | IC50 [2] [nM] | Ratio IC50 (Rattus norvegicus) | inhibition (INH) [3] | inhibition (INH) [4] | SMILES |
| --- | --- | --- | --- | --- | --- |
| > 100000 | > 100000 | – | – | – | CN1CCN(C(=O)CCCCc2ccc3c(c2)OCO3)CC1 |
| 7550 | 330 | 22.8 | – | – | CCOC(=O)/C=C/C=C/c1ccc2c(c1)OCO2 |
| 5210 | 1750 | 2.98 | – | – | CCN(CC)C(=O)CCCCc1ccc2c(c1)OCO2 |
| > 100000 | > 100000 | – | – | – | O=C(C1C=CC(c2ccc3c(c2)OCO3)C(/C=C/c2ccc3c(c2)OCO3)C1C(=O)N1CCCCC1)N1CCCCC1 (stereo not drawn) |
| 1280 | 750 | 1.71 | – | – | CC(=O)Oc1ccc(/C=C/C=C/C(=O)N2CCCCC2)cc1OC(C)=O |
| > 100000 | > 100000 | – | – | – | C(/C=C/c1ccc2c(c1)OCO2)=C\CN1CCCCC1 |
| > 100000 | 1970 | – | – | – | O=C(CCCCc1ccc2c(c1)OCO2)N1CCCCC1 [TETRAHYDROPIPERINE] |
| 3820 | 78 | 49 | – | – | CCN(CC)C(=O)/C=C/C=C/c1ccc2c(c1)OCO2 |
| 16100 | 3500 | 4.59 | – | – | CCCCNC(=O)CCCCc1ccc2c(c1)OCO2 |
| 3660 | 45 | 81.5 | Active | Active | CCCNC(=O)/C=C/C=C/c1ccc2c(c1)OCO2 |
| 404 | 260 | 1.55 | – | – | O=C(/C=C/C=C/c1ccc2c(c1)OCO2)N1CCCCC1 [PIPERINE] |
| 2040 | 960 | 2.12 | – | – | CN1CCN(C(=O)/C=C/C=C/c2ccc3c(c2)OCO3)CC1 |
| 800 | 1570 | 0.51 | – | – | O=C(/C=C/C=C/c1ccc(O)c(O)c1)N1CCCCC1 |
| 3170 | 1800 | 1.76 | – | – | COC(=O)CCCCc1ccc2c(c1)OCO2 |
| 18300 | 13600 | 1.35 | – | – | O=C(O)/C=C/C=C/c1ccc2c(c1)OCO2 [PIPERIC ACID] |
| > 100000 | > 100000 | – | – | – | CCCNC(=O)CCCCc1ccc2c(c1)OCO2 |
| > 100000 | 330 | – | – | – | CCCCNC(=O)/C=C/C=C/c1ccc2c(c1)OCO2 |
| 5570 | 1230 | 4.53 | – | – | CCOC(=O)CCCCc1ccc2c(c1)OCO2 |

| SMILES | IC50 [1] [nM] | IC50 [2] [nM] | Ratio IC50 (Rattus norvegicus) | inhibition (INH) [3] | inhibition (INH) [4] |
| --- | --- | --- | --- | --- | --- |
| COC(=O)/C=C/C=C/c1ccc2c(c1)OCO2 [METHYL PIPERATE] | 2740 | 230 | 11.9 | – | – |
